The entries come from a sample that favours hits as a whole.
L major viab – Leishmania major promastigote growth inhibition. AID 1063. 200,000 compounds, 9% hits. inhibition, % at 10 µM. Leishmania major promastigotes, resazurin fluorescence viability; in the data active = inhibition above about 50%;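 note: promastigotes grown with compound for 44 hours at 28 °C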
Hsp70 activator – transcriptional activators of Hsp70. HeLa Hsp70 promoter luciferase reporter, luminescence; scaled: vehicle 0, proteasome-inhibitor control 100%. activation, % at 10 µM. 200,000 compounds, 0.04% hits;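 active = activation above the mean across all tested compounds plus 3 SD, cutoff set per campaign, cut at about 5.5% in these data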;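 note: 100% = MG132 at 30 µM as the positive control and 0% = DMSO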
HSF-1 act – increases HSF-1 driven luciferase reporter signal | 300,000 compounds, 1.7% hits | NIH3T3-HGL HSF-1 luciferase reporter, MG132, 8 h; 100% = twice DMSO control signal | activation, % at 9 µM;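 active = mean replicate activation of at least 50% with a set share of replicates each reaching 50%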;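 note: 0% = median of the neutral control wells and 100% = twice that signal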
HSF1 inhib – HSF1 inhibition; activity change, negative = inhibition, % at 7.5 µM (by protocol); NIH3T3-HGL HSE-luciferase, MG132-induced, luminescence 8 h; hits give low values; 300,000 compounds, 0.77% hits;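 active = more than half of replicate wells show activity change below -50%, luminescence cut by over half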;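 note: luciferase reports HSF-1 transcriptional activity via heat shock element; 0% = median of DMSO wells and -100% = zero luminescence signal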
T cruzi repl – blocks replication of Trypanosoma cruzi. T. cruzi beta-gal in NIH3T3, luminescence, 90 h. inhibition, % (no concentration beside the values). 300,000 compounds, 1.4% hits;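 active = mean inhibition across valid replicates above about 55%, limit read from the data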;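 note: signal also drops with host cell toxicity which is not excluded here; 0% = plate median of DMSO wells and 100% = zero luminescence signal; higher percent means less beta-gal luminescence so fewer parasites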
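System – NIH/3T3 host cells with β-galactosidase reporter T. cruzi · Doses – single 50 nL compound addition per well in DMSO · Reagent – 5000 T. cruzi trypomastigotes/well · Medium – Low-serum DMEM with 2% FBS · Timing – ≥90 h infection period, 3 h prior cell attachment · Evaluation – parasite load inhibition, % · Technique – GalScreen luminescence, 60 min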
Numbers without * were called inactive; ? = inconclusive; · = no result given.

SMILES	L major viab	Hsp70 activator	HSF-1 act	HSF1 inhib	T cruzi repl
O=[N+]([O-])c1ccc(Nc2c3ccccc3nc3ccccc23)cc1	57*	0	8	-1	3
CCc1cccc(NC(=O)CCCn2nc(C)c3c(C)n(-c4ccccc4)nc3c2=O)c1	·	·	3	5	10
Cc1ccccc1CC(=O)Nc1cccnc1	·	·	22	3	-5
O=C(c1ccc2c(c1)OCO2)N(c1ccccc1)C1C=CS(=O)(=O)C1 (stereo not given)	-7	0	6	-4	-21
CCCCCn1cnc2c(sc3nc4c(cc32)CSC(C)(C)C4)c1=O	-6	0	-32	-14	18
CCOc1ccccc1NC(=S)N(CCC(C)C)C1CCN(C(C)=O)CC1	-3	0	-15	-8	10
CNc1ccc(C(O)(C(F)(F)F)C(F)(F)F)cc1C(O)(C(F)(F)F)C(F)(F)F	98*	0	-10	9	7
N#C/C(=C\C1CC2C=CC1C2)c1nc2ccccc2[nH]1 (stereo not given)	56*	0	9	9	-14
COc1cccc(-c2nc(-c3ccccc3)nc(N3CCN(C)CC3)c2C#N)c1	51*	0	4	-15	43
COc1cc2c(cc1NC(=O)COC(=O)c1ccc(C(C)(C)C)cc1)oc1ccccc12	-10	0	-24	-5	-17
COc1ccc(C(C(=O)Nc2ccc(C(C)C)cc2)N(Cc2ccco2)C(=O)CC2NC(=O)NC2=O)cc1 (stereo not given)	4	0	9	-6	6
CC/C(O)=C1\C(=O)CC(c2ccccc2)CC1=NCCC(=O)O (stereo not given)	-6	0	-13	-5	-15
FC(F)(F)c1cnc(/C=C/Nc2ccccc2Cl)c(Cl)c1	-3	0	52*	11	-4
O=C(CN1C2=NCCCN2c2ccccc21)c1cccc(Br)c1	94*	0	2	11	14
CCN(CC)c1ccc(/C=N/NC(=O)c2cccc(S(=O)(=O)Nc3ccccc3OC)c2)cc1	19	0	-1	-2	20
O=C(Nc1cccnc1)C1CCC(CNS(=O)(=O)c2cccc3nsnc23)CC1 (stereo not given)	·	·	11	-2	-15
Cc1ccc(S(=O)(=O)c2c(N)n(/N=C/c3ccco3)c3nc4ccccc4nc23)cc1	59*	2	37	33	78*
CN(C)C(=O)c1ccc2c(c1[N+](=O)[O-])C(=O)c1ccccc1C2=O	33	0	21	14	13
Cc1ccnc(NC(=O)c2sc3cc(Cl)ccc3c2Cl)c1	-6	1	54*	6	14
CCOc1cc(/C=C2/NC(=O)N(Cc3ccccc3F)C2=O)ccc1O	22	0	86*	59	-12
CSCC(=O)NC1CCCc2c1cnn2-c1ccc(C)c(C)c1 (stereo not given)	·	·	2	4	-4
N=c1c2c(ncn1CCCO)Oc1ccc3ccccc3c1C2c1ccccc1 (stereo not given)	·	·	2	1	22
Cc1ccc(SCCNS(=O)(=O)c2ccc(F)cc2)cc1	53*	0	10	-6	-4
COc1ccccc1CNC(=O)COC(=O)/C=C/c1cccs1	51*	0	8	-5	-7
Cc1ccsc1/C=N/NS(=O)(=O)c1ccc([N+](=O)[O-])cc1	46	0	7	0	-1
SMILES	L major viab	Hsp70 activator	HSF-1 act	HSF1 inhib	T cruzi repl
COC(=O)C(NC(=O)CCc1c(C)nc2c(c(C)nn2-c2ccccc2)c1C)C(C)C (stereo not given)	·	·	4	-6	3
CN1CCN(c2cc(-c3ccccc3)nc3cc(-c4ccc(F)cc4)nn23)CC1	100*	0	27	15	35
Cc1noc2ncnc(Sc3ccc(Cl)cc3)c12	44	0	72*	53	36
COc1ccccc1CN1CCNC(=O)C1CC(=O)NC1CCCCCC1 (stereo not given)	·	·	0	8	19
Cc1ccccc1OCC(=O)N/N=C/c1cccc(Oc2ccc([N+](=O)[O-])cc2[N+](=O)[O-])c1	74*	0	32	22	40
CCOC(=O)C1=C(C)Nc2sc(C(=O)c3ccc(C)cc3)c(N)c2C1c1ccc(C(=O)OC)cc1 (stereo not given)	81*	0	-1	-5	11
Cc1cc(C)nc(/N=C(\N)Nc2ccc(OCCC(C)C)cc2)n1	·	·	10	0	42
O=C(N/N=C/c1ccc(O)cc1)c1[nH]c2ccc(Br)cc2c1-c1ccccc1	9	1	-69	-58*	6
O=S(=O)(Cc1nc2ccccc2s1)c1ccccc1	-4	0	59*	29	·
CN(c1ccccc1)S(=O)(=O)c1ccc(C(=O)Nc2nnc(C3CC3)s2)cc1	·	·	-13	-6	-2
Cc1ccc(Cn2c(=O)oc3ccccc32)cc1	-6	0	-13	-4	-2
COCCN(CC(=O)NC1CCCCC1)C(=O)CSc1nc2ccccc2o1	-10	0	-1	-1	-3
COc1ccc(-c2c(C)oc3c(CN4CCOCC4)c(O)ccc3c2=O)cc1OC	·	·	-10	1	-22
Cc1ccc(-n2c(-c3ccc(Br)cc3)c[n+]3c2CCc2ccc4cccnc4c2-3)cc1	100*	0	10	6	60*
C=CCOc1ccccc1C(=O)/C=C1/C(=O)Nc2ccccc21	·	·	113*	99	1
O=C(c1ccc(S(=O)(=O)Nc2ccc(F)cc2)cc1)N1CCN(c2ccccn2)CC1	99*	0	-5	-5	-24
CC1(C)Cc2nc(NCCN3CCOCC3)c(C#N)cc2CO1	1	0	103*	42	-2
CCc1cccc(CC)c1NC(=S)NCCc1c(C)[nH]c2ccc(C)cc12	53*	0	5	-5	?
Cc1ccc(Nc2ncccc2C(=O)NCc2cccs2)c(C)c1	96*	0	14	0	8
Cc1ccc(S(=O)(=O)N(CCC(=O)O)c2ccccc2)cc1	-7	0	9	2	-6
Cc1ccc(C)c(NCC(=O)c2ccc(Cl)cc2)c1	·	·	3	-3	-13
Cc1ccccc1NC(=O)c1ccc([N+](=O)[O-])o1	69*	0	13	13	36
O=C(COC(=O)c1ccccc1OCC(=O)Nc1ccc(Br)cc1)Nc1ccccc1	65*	0	-5	2	-13
Cc1cccc(NC(=S)N2CCN(c3ccc(F)cc3)CC2)c1	16	0	6	2	-24
CCCn1c(-c2ccc[nH]c2=O)nc2cc(C)c(C)cc21	-3	0	15	26	-2
Cc1ccc(S(=O)(=O)NCCn2cnc([N+](=O)[O-])n2)cc1	·	·	-16	-3	60*
